# Compounds with a hit are over-represented: about 12% of the library has one in this group of screens.
# ROMK primary: human ROMK K+ channel modulation, primary screen | P48048 | Tet-inducible ROMK, thallium flux fluorescence; actives lie on both sides | B-score at 10 µM | 130,000 tested, 2% active;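 active = signal ratio slope over the read window, or its plate-corrected B-score, at least 3 SD from the plate mean, either direction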;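 also: B-score of the F/F0 ratio slope over 7 to 12 s after thallium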
# WT yeast gro inh: growth inhibition of WT yeast, mitochondrial fusion screen | mitochondrial fusion phenotypic screen, WT strain | inhibition, % at 10 µM | 190,000 tested, 2.1% active | AID 1362; in the data active = inhibition above about 58%; tested in S. cerevisiae
# KCC2 mod: KCC2 (human) Cl- transport modulation. AID 1456. B-score of Tl+ flux slope (higher = more flux/activation; lower = inhibition) at 10 µM. Q9H2X9. KCC2 cells, thallium flux FluoZin-2 fluorescence. 190,000 tested, 2.2% active;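 active = thallium flux slope and its plate-corrected score both differing from the plate sample mean at a set confidence after two filtering rounds, in either direction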;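 also: slope of fluorescence scaled to starting intensity during 10 to 20 s after thallium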
# Diaphorase inh: diaphorase inhibition or chemical oxidation counter-screen; diaphorase resazurin-to-resorufin fluorescence, NADH, 16 min; bacterial (C. kluyveri) enzyme, not human; inhibition, % at 20 µM; 190,000 tested, 0.69% active; AID 1217;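 active = primary screen inhibition at 20 µM above a set limit, cut at about 50% in these data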;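 also: plate controls were DMSO with full reaction for no effect and wells lacking NADH for full effect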
#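 Test system: bacterial diaphorase enzyme (C. kluyveri); Quantity: 0.14 U/mL diaphorase, enzyme working solution; Times: reaction incubation of 16 min at room temperature; Measured by: fluorescence of resorufin formed from resazurin, Ex 544/Em 590 nm; Benchmarks: positive control minus NADH, DMSO neutral control.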
# L major viab: reduces viability of Leishmania major promastigotes | resazurin fluorescence viability | inhibition, % at 10 µM | 200,000 tested, 9% active; in the data active = inhibition above about 50%;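 also: promastigotes grown with compound for 44 hours at 28 °C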
# Diaph act CS: activates diaphorase or chemically reduces, flagging diaphorase assay artifacts | 190,000 tested, 0.005% active | activation factor at 20 µM | AID 1229 | Diaphorase/resazurin coupled assay, resorufin fluorescence, 16 min; active compounds read high; 1 = vehicle wells, 0 = NADH-free wells;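 active = diaphorase activity raised at least twofold by the compound at 20 µM; inactive = activation factor below 2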
#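 Material: Clostridium kluyveri diaphorase, purified enzyme; Quantity: enzyme 0.07 U/mL final; Medium: HEPES pH 7.4 buffer with MgCl2 and Tween 20; Dosing: single compound dose of 20 µM, 1% DMSO final; Schedule: 16 min reaction at room temperature; Measured by: red resorufin fluorescence at 544/590 nm excitation/emission.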
# Numbers without * were called inactive; . = not tested or not shown.
SMILES,ROMK primary,WT yeast gro inh,KCC2 mod,Diaphorase inh,L major viab,Diaph act CS
COc1cc(/C=N/NC(=O)COc2c(C)cc([N+](=O)[O-])cc2C)ccc1OC(=O)c1ccccc1Br,-1.3,15,0.83,17,73*,0.8
Cc1cccc(CS(=O)(=O)Cc2ccc(C(=O)NCc3ccco3)o2)c1,0.063,-19,.,3,80*,1
O=c1cc(NS(=O)(=O)c2ccccc2)nc(SCc2c(Cl)cccc2Cl)[nH]1,0.72,-1,-0.11,27,69*,0.7
CC1CCc2c(sc(NC(=O)COC(=O)c3ccc(O)cc3)c2C#N)C1 (configuration not stated),0.64,97*,2.8,32,-5,0.7
O=C1CC(c2ccccc2)CC2=C1C=Nc1ccccc1N2 (configuration not stated),0.49,16,-0.76,4,22,1
COc1cc(-c2nnc(SCC(=O)N(C)C3CCS(=O)(=O)C3)o2)cc(OC)c1OC (configuration not stated),-0.021,2,-0.00049,4,-6,1
Cc1cc(=O)[nH]c(SCC(=O)Nc2ccc(Cl)cn2)n1,0.37,-11,-0.91,6,-4,0.9
OC(COC(c1ccc(Cl)cc1)c1ccc(Cl)cc1)CN1CCN(c2ccccn2)CC1 (configuration not stated),-0.6,79,0.82,11,71*,0.9
Cc1cc(OCC(=O)N2CCCCCC2)ccc1[N+](=O)[O-],.,-9,-0.32,11,48,0.9
CC1(C)SC(=S)N(/N=C/c2ccccc2)C1N(O)C(=O)Nc1ccc([N+](=O)[O-])cc1 (configuration not stated),.,11,-0.078,9,20,0.9
COCc1ccc(CN2CCc3c([nH]c4ccccc34)C2C(C)(C)C)o1 (configuration not stated),-0.34,-4,-0.38,26,50*,0.7
Cc1cc(NC(=O)CCN2CCC(C(N)=O)CC2)ccc1Br,-0.14,-8,0.37,-8,82*,1.1
CCOC(=O)c1cc2c(ccn2C)n1Cc1cc(C)ccc1C,.,67*,0.54,15,93*,0.9
COc1ccc2oc(=O)c(C(=O)Nc3ccccc3O)cc2c1,-0.075,.,0.54,.,.,.
CC(C)(C)NC(=O)NC(=O)COC(=O)C1=COCCO1,0.4,-7,0.73,12,-4,0.9
COc1ccc([N+](=O)[O-])cc1C1NN=C(c2ccccc2O)S1 (configuration not stated),.,15,-0.13,12,-5,0.9
NC(=S)Nc1cccc(Cl)c1,-0.38,.,-0.48,.,.,.
Cc1nn(Cc2ccccc2Cl)c(C)c1NC(=O)CSc1n[nH]c(C)c1[N+](=O)[O-],.,4,1.1,5,-5,0.9
Cc1nc2c(C(=O)NCCC3=CCCCC3)c[nH]n2c(=O)c1Cl,.,-10,-0.33,54*,-4,0.5
COc1cccc(-n2nnc3c(=O)n(Cc4ccccc4F)cnc32)c1,0.63,-16,.,8,-5,0.9
CC(=O)Oc1ccc2ccccc2c1C(NC(=O)Cc1ccccc1)c1ccc(Cl)cc1 (configuration not stated),.,15,-0.2,24,44,0.8
Cc1ccc(-n2c(C)cc(C(=O)COc3cccnc3[N+](=O)[O-])c2C)cc1,-0.61,14,-0.2,35,-2,0.7
CCOc1ccc(-n2c(-c3ccc(Br)cc3)c[n+]3c2CCCCC3)cc1,0.85,23,-0.44,0,101*,1
Cc1cccc(C)c1NC(=O)CSc1nnc(-c2ccco2)c(-c2ccco2)n1,.,5,-0.0012,48,83*,0.5
Cc1cccc(OCc2n[nH]c(=S)n2C2CCCCC2)c1,-0.059,67*,-0.06,29,-1,0.7
SMILES,ROMK primary,WT yeast gro inh,KCC2 mod,Diaphorase inh,L major viab,Diaph act CS
Nn1c(SCC(=O)Nc2ccc(F)cc2)nnc1-c1cccnc1,1.1,1,1.1,12,-6,0.9
O=C(Cn1cncc1-c1ccc([N+](=O)[O-])cc1)Nc1ccccc1F,0.15,-4,1.8,7,52*,0.9
C=CCNC(=O)/C(C#N)=C/c1c(N(Cc2ccccc2)Cc2ccccc2)nc2ccccn2c1=O,.,20,-1.2,6,76*,0.9
Cc1c(Br)c([N+](=O)[O-])nn1CC(=O)NCC1CCCO1 (configuration not stated),0.47,-9,0.19,16,-1,0.8
CCc1ccc(NC(=O)N(CCCN2CCOCC2)C(C)c2cc3cccc(OC)c3o2)cc1 (configuration not stated),.,22,-1.9,6,54*,0.9
O=C(CCc1nnc(CCCCc2ccccc2)o1)N1CCCCC1CCO (configuration not stated),.,.,0.056,.,.,.
